# Active and inactive are the calls of the source.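 Rule for the calls, unless noted: active = viability at or below 10% of carrier control in both of two separate runs; inconclusive = viability at or below 10% in only one of the two runs; inactive = the rest.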
# Key:
# [1] = reducers of endogenous Her2 protein level, primary screen, SKBR3 breast tumor cells, AlphaScreen, ATP viability (AID 461;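 active = Her2 level under about 52% in both replicate screens, with viability over 70% of control, limit read from the data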;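 for Her2 level: lower value means less Her2 protein in the cells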;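 for viability: percent of carrier control wells set as 100% viability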); conditions: 18-24 h, measured here: SKBR3 viability, ATP luminescence, at 10 µM
# [2] = molecular target: Receptor tyrosine-protein kinase erbB-2 (Homo sapiens) (UniProt P04626); experiment: as above; conditions: 18-24 h, at 10 µM, stronger effect = lower value
# [3] = SK-BR-3 cell growth inhibitors, pilot screen, 24 h, human (AID 572); conditions: SK-BR-3 viability, CellTiter-Glo luminescence, at 10 µM, stronger effect = lower value;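 note: compound exposure lasted between 18 and 24 h rather than exactly 24 h; 100% = carrier-treated control wells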
# [4] = HUVEC growth inhibition – cell-based, human, primary screen (AID 575;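 active = viability at or below 30% in both replicate assays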;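 note: 100% = median of untreated cell wells with 0.1% DMSO on each plate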); conditions: HUVEC proliferation, CellTiter-Glo luminescence, 72 h; at 10 µM; stronger effect = lower value
# Outline: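 Material: primary human umbilical vein endothelial cells / Schedule: 72 h exposure, 37 °C, 5% CO2, 30 min RT equilibration / Signal: ATP-based CellTiter-Glo luminescent read / Read-out basis: percent of median DMSO-control luminescence / Control set: 32 DMSO-only cell-control wells (high), 32 MePR drug-control wells (low) per plate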
# [5] = growth inhibitors of H69AR lung tumor, primary screen, human, duplicate replicates (AID 580;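 active = viability at or under a set limit in both replicates, limit being median viability minus 3 SD, cut at about 48% in these data, passing the limit was not always enough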;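 note: 100% = mean luminescence of untreated wells and 0% = no signal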); conditions: H69AR lung tumor cells viability, ATP luminescence, 72 h; at 10 µM; stronger effect = lower value
# [6] = reversal of MRP1-mediated doxorubicin resistance, pilot screen, H69AR cells, doxorubicin co-treatment (AID 601;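 active = viability loss from added drug above about 55%, and viability with drug at most 40%, in both replicates, limit read from the data, passing the limit was not always enough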); conditions: CellTiter-Glo, 72 h, at 10 µM; for differential viability (reversal): stronger effect = higher value
# [7] = 384-well plate pilot, post-Golgi transport modulator project, inhibition of yeast transport mutant growth (AID 636; in the data active = inhibition above about 31%); conditions: absorbance 615 nm, about 18 h, stronger effect = higher value
# [8] = growth suppression of yeast trafficking mutant, preliminary HTS, modulators of trafficking downstream of Golgi apparatus project, 1536-format plate, OD 615 nm (AID 637; in the data active = inhibition above about 30%); conditions: yeast transport mutant growth, absorbance 615 nm, 18 h; stronger effect = higher value
# [9] = H69AR cells + 2 uM doxorubicin, measured here: viability with 2 uM doxorubicin, stronger effect = lower value
# [10] = H69AR cells, compound alone cytotoxicity
# Receptor tyrosine-protein kinase erbB-2 (Homo sapiens), sequence (P04626 whole entry, looked up): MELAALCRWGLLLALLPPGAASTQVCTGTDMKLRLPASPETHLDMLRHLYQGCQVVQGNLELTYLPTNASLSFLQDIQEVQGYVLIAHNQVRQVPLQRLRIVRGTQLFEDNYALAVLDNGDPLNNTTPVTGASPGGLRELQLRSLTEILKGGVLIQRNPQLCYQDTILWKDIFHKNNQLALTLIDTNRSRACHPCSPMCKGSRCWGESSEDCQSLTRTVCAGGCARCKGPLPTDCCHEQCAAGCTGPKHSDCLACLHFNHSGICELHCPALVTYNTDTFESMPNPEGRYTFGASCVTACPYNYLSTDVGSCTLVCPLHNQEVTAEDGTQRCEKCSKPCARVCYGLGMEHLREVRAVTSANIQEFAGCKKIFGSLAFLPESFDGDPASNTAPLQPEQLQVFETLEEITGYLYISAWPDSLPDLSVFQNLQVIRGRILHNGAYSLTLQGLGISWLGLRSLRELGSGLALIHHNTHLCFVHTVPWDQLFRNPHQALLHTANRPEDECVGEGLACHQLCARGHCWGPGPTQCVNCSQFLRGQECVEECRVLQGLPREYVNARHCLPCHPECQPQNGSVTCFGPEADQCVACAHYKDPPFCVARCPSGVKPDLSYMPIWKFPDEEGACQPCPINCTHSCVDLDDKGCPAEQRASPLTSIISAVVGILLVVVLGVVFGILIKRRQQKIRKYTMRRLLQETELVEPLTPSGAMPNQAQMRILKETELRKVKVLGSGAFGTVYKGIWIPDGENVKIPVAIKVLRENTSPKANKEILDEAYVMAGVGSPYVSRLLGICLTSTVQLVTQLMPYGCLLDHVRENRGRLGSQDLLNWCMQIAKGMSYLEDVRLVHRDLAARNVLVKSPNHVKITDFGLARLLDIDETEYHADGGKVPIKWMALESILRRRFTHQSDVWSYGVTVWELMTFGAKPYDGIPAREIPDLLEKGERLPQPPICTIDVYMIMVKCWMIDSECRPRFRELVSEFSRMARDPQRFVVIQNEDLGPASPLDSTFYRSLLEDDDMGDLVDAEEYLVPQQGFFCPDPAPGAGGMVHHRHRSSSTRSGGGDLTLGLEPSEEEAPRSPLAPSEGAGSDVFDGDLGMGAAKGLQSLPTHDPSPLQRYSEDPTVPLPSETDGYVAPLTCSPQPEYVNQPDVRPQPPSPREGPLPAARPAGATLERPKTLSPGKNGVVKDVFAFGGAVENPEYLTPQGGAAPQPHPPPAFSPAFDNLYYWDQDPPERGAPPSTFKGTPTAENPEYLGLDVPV
Structure (SMILES),viability [1] [%],Her2 level [2],viability [3],viability [4],viability [5],differential viability (reversal) ([6]; H69AR cells + 2 uM doxorubicin),"viability [6, 9] [%]","viability [6, 10] [%]",inhibition [7],inhibition [8]
O=C(CSc1ncccn1)NCc1ccccc1,94,112% (inactive),94% (inactive),106% (inactive),105% (inactive),5.14% (inactive),100,105,4.4% (inactive),-8.71% (inactive)
Cc1cc(C)n2cc(CSCc3ccco3)nc2n1,97,83% (inactive),97% (inactive),113% (inactive),95.2% (inactive),8.73% (inactive),86.4,95.2,-7.16% (inactive),0.83% (inactive)
COc1cccc(-c2cc(C(F)(F)F)n3ncc(C(=O)O)c3n2)c1,93,87.5% (inactive),93% (inactive),117% (inactive),108% (inactive),9.06% (inactive),98.8,108,-3.2% (inactive),-2.95% (inactive)
CCOc1ccc2ccccc2c1/C=N/n1cncn1,99.5,101% (inactive),99.5% (inactive),87% (inactive),92.3% (inactive),-11.2% (inactive),103,92.3,-5.53% (inactive),1.64% (inactive)
CC(C)(C)OC(=O)N1CCC(C(=O)N2CCCCCC2)CC1,94,87.5% (inactive),94% (inactive),102% (inactive),107% (inactive),21.3% (inactive),86.2,107,-1.71% (inactive),-6.36% (inactive)
c1ccc2c(Cn3ccnc3)c[nH]c2c1,109,114% (inactive),109% (inactive),85.3% (inactive),86% (inactive),-5.34% (inactive),91.4,86,-5.19% (inactive),-2.62% (inactive)
COc1ccccc1Nc1nc(N)nc(CSc2nccc(C)n2)n1,99,90.5% (inactive),99% (inactive),107% (inactive),91% (inactive),5.23% (inactive),85.7,91,-3.82% (inactive),0% (inactive)
O=c1[nH]c(N2CCc3ccccc32)nc2c1CCCC2,125,104% (inactive),125% (inactive),101% (inactive),104% (inactive),21.9% (inactive),81.8,104,-1.87% (inactive),-1.45% (inactive)
Cc1c(C(=O)O)sc2nc3n(c(=O)c12)CCC(C)CC3 (stereo not given),93,87% (inactive),93% (inactive),82.2% (inactive),88.2% (inactive),5.25% (inactive),83,88.2,-0.53% (inactive),8.69% (inactive)
COc1cc(S(=O)(=O)NC2CCCCC2)ccc1Cl,94.5,84.5% (inactive),94.5% (inactive),82.3% (inactive),92.7% (inactive),7.43% (inactive),85.3,92.7,-3.95% (inactive),-2.7% (inactive)
O=C(O)c1cc2c(s1)CCCC2,88.5,93% (inactive),88.5% (inactive),104% (inactive),89.9% (inactive),-1.15% (inactive),91.1,89.9,-1.03% (inactive),-7.83% (inactive)
CCOC(=O)c1c(NCc2ccc3c(c2)OCO3)c2ccccc2[nH]c1=O,100,69.5% (inactive),100% (inactive),100% (inactive),87.3% (inactive),-5.86% (inactive),93.1,87.3,-8.78% (inactive),1.33% (inactive)
Cc1nn(-c2ccc(F)cc2)c(C)c1NS(=O)(=O)c1ccc(Cl)cc1,106,85% (inactive),106% (inactive),90.9% (inactive),77% (inactive),-5.18% (inactive),82.2,77,-8.27% (inactive),-2.79% (inactive)
O=C1CCC(=O)N1OCCCOc1ccc(Br)cc1Cl,106,98.5% (inactive),106% (inactive),90% (inactive),93.5% (inactive),-2.35% (inactive),95.9,93.5,0.13% (inactive),2.22% (inactive)
CCOC(=O)c1[nH]c2ccccc2c1NC(=O)C(CC)CC,98.5,99.5% (inactive),98.5% (inactive),80.8% (inactive),93.3% (inactive),13.9% (inactive),79.4,93.3,-4.27% (inactive),5.5% (inactive)
COC(=O)c1ccccc1NC(=O)Cn1ccnc1,110,88.5% (inactive),110% (inactive),80.8% (inactive),97.7% (inactive),-3.07% (inactive),101,97.7,-2.3% (inactive),1.11% (inactive)

Structure (SMILES),viability [1] [%],Her2 level [2],viability [3],viability [4],viability [5],differential viability (reversal) ([6]; H69AR cells + 2 uM doxorubicin),"viability [6, 9] [%]","viability [6, 10] [%]",inhibition [7],inhibition [8]
CC(C)N1C(=O)C2C(C(=O)NC3CCCCC3)C3C=CC2(O3)C1C(=O)NC1CCCC1 (stereo not given),94.5,87% (inactive),94.5% (inactive),107% (inactive),109% (inactive),15.9% (inactive),93.5,109,-4.67% (inactive),-1.11% (inactive)
Cc1onc(-c2ccccc2)c1C(N)=O,91,93.5% (inactive),91% (inactive),97.7% (inactive),100% (inactive),13.8% (inactive),86.7,100,-1.32% (inactive),-4.35% (inactive)
O=C(CSc1ncnc2ccccc12)NCCCO,104,80% (inactive),104% (inactive),103% (inactive),103% (inactive),12.2% (inactive),91.1,103,-0.65% (inactive),4.92% (inactive)
Cc1ccc(/C=N/n2nnnc2N)o1,93,88% (inactive),93% (inactive),111% (inactive),95.1% (inactive),10.6% (inactive),84.5,95.1,-8.38% (inactive),-10.5% (inactive)
CCOC(=O)N1CCN(C(=O)c2ccc3c(SCC(=O)O)c4c(nc3c2)CCCC4)CC1,95.5,92.5% (inactive),95.5% (inactive),93.8% (inactive),100% (inactive),6.52% (inactive),93.9,100,0.13% (inactive),22.3% (inactive)
COc1ccc(C2C(C(=O)NCCN3CCOCC3)c3ccccc3C(=O)N2C2CCCCC2)cc1 (stereo not given),88.5,71% (inactive),88.5% (inactive),64.3% (inactive),81.3% (inactive),2.12% (inactive),79.2,81.3,-3.33% (inactive),0% (inactive)
COc1cc(C2c3c(oc4c(C)cc(C)cc4c3=O)C(=O)N2Cc2cccnc2)cc(OC)c1OC (stereo not given),110,114% (inactive),110% (inactive),97.6% (inactive),110% (inactive),6.48% (inactive),104,110,1.33% (inactive),-3.06% (inactive)
Cc1cc(C)n(-c2nnc(C)n2/N=C/c2ccccc2F)n1,94,89% (inactive),94% (inactive),110% (inactive),98.3% (inactive),13.3% (inactive),84.9,98.3,-7.07% (inactive),4.59% (inactive)
CC(=O)Nc1sc2c(c1CN1CCN(c3ccccn3)CC1)CCCC2,66,85.5% (inactive),66% (inactive),96% (inactive),95.4% (inactive),12% (inactive),83.3,95.4,-2.53% (inactive),-10.5% (inactive)
CCC(=NC(C)c1ccccc1)c1c(O)n(C)c(=O)n(C)c1=O (stereo not given),94,88% (inactive),94% (inactive),72.8% (inactive),90.7% (inactive),-14.2% (inactive),105,90.7,-2.89% (inactive),6.39% (inactive)
CCOc1cccc(C(=O)N(Cc2ccc(F)cc2)C2CCS(=O)(=O)C2)c1 (stereo not given),97,98% (inactive),97% (inactive),100% (inactive),86.3% (inactive),-3.54% (inactive),89.9,86.3,-1.82% (inactive),-2.33% (inactive)
O=C(CCc1nc2ccccc2[nH]1)Nc1ccc2c(c1)OCO2,79,126% (inactive),79% (inactive),48.6% (inactive),90.8% (inactive),-2.33% (inactive),93.1,90.8,0.9% (inactive),-4.33% (inactive)
Cc1cc(C)c2c(n1)nn1c(C3CC3)cc(C(F)(F)F)nc21,106,89% (inactive),106% (inactive),90.7% (inactive),92.4% (inactive),-4.02% (inactive),96.4,92.4,-5.41% (inactive),2.54% (inactive)
COc1ccccc1CNC(=O)N[C@@H](Cc1ccccc1)C(=O)O,102,80% (inactive),102% (inactive),114% (inactive),93.2% (inactive),12.2% (inactive),81,93.2,-5.81% (inactive),10.5% (inactive)
O=C(C1CC1(c1ccccc1)c1ccccc1)N1CCOCC1 (stereo not given),112,106% (inactive),112% (inactive),99.3% (inactive),98.8% (inactive),11.4% (inactive),87.3,98.8,-5.6% (inactive),1.45% (inactive)
O=C(NCc1ccccc1)C1CCCN1S(=O)(=O)c1cccc2cccnc12 (stereo not given),94,99.5% (inactive),94% (inactive),93% (inactive),110% (inactive),15.6% (inactive),94.4,110,-0.53% (inactive),-0.98% (inactive)

# From PubChem BioAssay
